Source: ChEMBL document CHEMBL4346672, “Antimicrobial and KPC/AmpC inhibitory activity of functionalized benzosiloxaboroles” (Eur J Med Chem, 2019)
≈ marks a conversion by molar mass, not a printed value. Calls of active or inactive are those of the source. The rule behind the calls is not given here.

system: Staphylococcus aureus; assay: Antibacterial activity against Staphylococcus aureus ATCC 6538P assessed as diameter of zone inhibition measured after 18 hrs by CLSI disc diffusion method; type: functional; details: not given
In short: (§1)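 Disc diffusion on Mueller-Hinton II agar. Compounds dissolved in DMSO. Strains stored at -80 °C and subcultured twice on tryptic soy agar before testing. Inhibition zones read after 35 °C, 18 h.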

Compound | diameter of the inhibition zone (DIZ) [mm]
C[Si]1(C)OB(O)c2cccc(B(O)O)c21 | 11

system: Pseudomonas aeruginosa; assay: Antibacterial activity against Pseudomonas aeruginosa ATCC 27853 measured after 18 hrs by CLSI broth dilution method; type: functional; details: ATCC 27853, 18 h
In short: (§2)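 Broth MIC in Mueller-Hinton II broth following CLSI, compounds dissolved in DMSO. Strains subcultured twice on tryptic soy agar before testing. Growth read after 35 °C, 18 h.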

MIC [µg/mL] | Compound
> 400 | C[Si]1(C)OB(O)c2cccc(B(O)O)c21

system: Serratia marcescens; assay: Antibacterial activity against Serratia marcescens ATCC 13880 measured after 18 hrs by CLSI broth dilution method; type: functional; details: ATCC 13880, 18 h; in short: as §2

MIC [µg/mL] | Compound
> 400 | C[Si]1(C)OB(O)c2cccc(B(O)O)c21

system: not listed separately; assay: Dissociation constant, pKa1 of compound in 0.1 M NaOH by potentiometric analysis; type: physicochemical; details: not given

pKa | Compound
7.4 | C[Si]1(C)OB(O)c2cccc(B(O)O)c21

system: Candida parapsilosis; assay: Antifungal activity against Candida parapsilosis ATCC 22019 assessed as decrease in fungal cell growth at 0.78 to 12.5 mg/L incubated for 24 hrs by CLSI broth dilution method; type: functional; details: Lodderomyces parapsilosis, ATCC 22019, 24 h
In short: (§3)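 Yeast broth dilution in RPMI 1640 with 2% glucose, compounds in DMSO. Yeasts pre-grown on Sabouraud dextrose agar. Growth read after 35 °C, 24 h.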

MIC [µg/mL] | Compound
400 (≈ 1800 µM) | C[Si]1(C)OB(O)c2cccc(B(O)O)c21

system: Meyerozyma guilliermondii; assay: Antifungal activity against Candida guilliermondii IBA 155 assessed as decrease in fungal cell growth at 0.78 to 12.5 mg/L incubated for 24 hrs by CLSI broth dilution method; type: functional; details: IBA 155, 24 h; in short: as §3

MIC [µg/mL] | Compound
> 400 | C[Si]1(C)OB(O)c2cccc(B(O)O)c21

system: Candida albicans; assay: Antifungal activity against Candida albicans ATCC 90028 assessed as diameter of zone inhibition incubated for 24 hrs by CLSI disc diffusion method; type: functional; details: not given
In short: (§4)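 Yeast disc diffusion on Mueller-Hinton agar supplemented with 2% glucose and 0.5 mg/L methylene blue. Compounds in DMSO. Yeasts subcultured on Sabouraud dextrose agar before testing. Zones read after 35 °C, 24 h.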

Compound | diameter of the inhibition zone (DIZ)
C[Si]1(C)OB(O)c2cccc(B(O)O)c21 | inactive

system: Candida parapsilosis; assay: Antifungal activity against Candida parapsilosis ATCC 22019 assessed as diameter of zone inhibition incubated for 24 hrs by CLSI disc diffusion method; type: functional; details: not given; in short: as §4

Compound | diameter of the inhibition zone (DIZ)
C[Si]1(C)OB(O)c2cccc(B(O)O)c21 | inactive

system: Candida tropicalis; assay: Antifungal activity against Candida tropicalis IBA 171 assessed as diameter of zone inhibition incubated for 24 hrs by CLSI disc diffusion method; type: functional; details: not given; in short: as §4

Compound | diameter of the inhibition zone (DIZ)
C[Si]1(C)OB(O)c2cccc(B(O)O)c21 | inactive

system: Meyerozyma guilliermondii; assay: Antifungal activity against Candida guilliermondii IBA 155 assessed as diameter of zone inhibition incubated for 24 hrs by CLSI disc diffusion method; type: functional; details: not given; in short: as §4

Compound | diameter of the inhibition zone (DIZ)
C[Si]1(C)OB(O)c2cccc(B(O)O)c21 | inactive

system: Pichia kudriavzevii; assay: Antifungal activity against Candida krusei ATCC 6258 assessed as diameter of zone inhibition incubated for 24 hrs by CLSI disc diffusion method; type: functional; details: not given; in short: as §4

Compound | diameter of the inhibition zone (DIZ)
C[Si]1(C)OB(O)c2cccc(B(O)O)c21 | inactive

system: Staphylococcus aureus; assay: Antibacterial activity against Staphylococcus aureus ATCC 6538P measured after 18 hrs by CLSI broth dilution method; type: functional; details: not given; in short: as §2

MIC [µg/mL] | Compound
400 (≈ 1800 µM) | C[Si]1(C)OB(O)c2cccc(B(O)O)c21

system: Enterococcus faecalis; assay: Antibacterial activity against Enterococcus faecalis ATCC 29212 measured after 18 hrs by CLSI broth dilution method; type: functional; details: ATCC 29212, 18 h; in short: as §2

MIC [µg/mL] | Compound
> 400 | C[Si]1(C)OB(O)c2cccc(B(O)O)c21

system: Enterococcus faecium; assay: Antibacterial activity against Enterococcus faecium ATCC 6057 measured after 18 hrs by CLSI broth dilution method; type: functional; details: ATCC 6057, 18 h; in short: as §2

MIC [µg/mL] | Compound
400 (≈ 1800 µM) | C[Si]1(C)OB(O)c2cccc(B(O)O)c21

system: Staphylococcus epidermidis; assay: Antibacterial activity against Staphylococcus epidermidis ATCC 12228 assessed as diameter of zone inhibition measured after 18 hrs by CLSI disc diffusion method; type: functional; details: not given; in short: as §1

Compound | diameter of the inhibition zone (DIZ) [mm]
C[Si]1(C)OB(O)c2cccc(B(O)O)c21 | 22

system: Enterococcus faecalis; assay: Antibacterial activity against Enterococcus faecalis ATCC 29212 assessed as diameter of zone inhibition measured after 18 hrs by CLSI disc diffusion method; type: functional; details: not given; in short: as §1

Compound | diameter of the inhibition zone (DIZ)
C[Si]1(C)OB(O)c2cccc(B(O)O)c21 | inactive

system: Enterococcus faecium; assay: Antibacterial activity against Enterococcus faecium ATCC 6057 assessed as diameter of zone inhibition measured after 18 hrs by CLSI disc diffusion method; type: functional; details: not given; in short: as §1

Compound | diameter of the inhibition zone (DIZ)
C[Si]1(C)OB(O)c2cccc(B(O)O)c21 | inactive

system: Bacillus subtilis; assay: Antibacterial activity against Bacillus subtilis ATCC 6633 assessed as diameter of zone inhibition measured after 18 hrs by CLSI disc diffusion method; type: functional; details: not given; in short: as §1

Compound | diameter of the inhibition zone (DIZ) [mm]
C[Si]1(C)OB(O)c2cccc(B(O)O)c21 | 15

system: Klebsiella pneumoniae; assay: Antibacterial activity against Klebsiella pneumoniae ATCC 13883 measured after 18 hrs by CLSI broth dilution method; type: functional; details: ATCC 13883, 18 h; in short: as §2

MIC [µg/mL] | Compound
> 400 | C[Si]1(C)OB(O)c2cccc(B(O)O)c21

system: Proteus mirabilis; assay: Antibacterial activity against Proteus mirabilis ATCC 12453 measured after 18 hrs by CLSI broth dilution method; type: functional; details: ATCC 12453, 18 h; in short: as §2

MIC [µg/mL] | Compound
> 400 | C[Si]1(C)OB(O)c2cccc(B(O)O)c21

system: Enterobacter cloacae; assay: Antibacterial activity against Enterobacter cloacae DSM 6234 measured after 18 hrs by CLSI broth dilution method; type: functional; details: DSM 6234, 18 h; in short: as §2

MIC [µg/mL] | Compound
> 400 | C[Si]1(C)OB(O)c2cccc(B(O)O)c21

system: Bordetella bronchiseptica; assay: Antibacterial activity against Bordetella bronchiseptica ATCC 4617 measured after 18 hrs by CLSI broth dilution method; type: functional; details: ATCC 4617, 18 h; in short: as §2

MIC [µg/mL] | Compound
> 400 | C[Si]1(C)OB(O)c2cccc(B(O)O)c21

system: Acinetobacter baumannii; assay: Antibacterial activity against Acinetobacter baumannii ATCC 19606 measured after 18 hrs by CLSI broth dilution method; type: functional; details: ATCC 19606, 18 h; in short: as §2

MIC [µg/mL] | Compound
400 (≈ 1800 µM) | C[Si]1(C)OB(O)c2cccc(B(O)O)c21

system: Stenotrophomonas maltophilia; assay: Antibacterial activity against Stenotrophomonas maltophilia ATCC 13637 measured after 18 hrs by CLSI broth dilution method; type: functional; details: ATCC 13637, 18 h; in short: as §2

MIC [µg/mL] | Compound
> 400 | C[Si]1(C)OB(O)c2cccc(B(O)O)c21

system: Burkholderia cepacia; assay: Antibacterial activity against Burkholderia cepacia ATCC 25416 measured after 18 hrs by CLSI broth dilution method; type: functional; details: ATCC 25416, 18 h; in short: as §2

MIC [µg/mL] | Compound
> 400 | C[Si]1(C)OB(O)c2cccc(B(O)O)c21

system: Escherichia coli; assay: Antibacterial activity against Escherichia coli ATCC 25922 assessed as diameter of zone inhibition measured after 18 hrs by CLSI disc diffusion method; type: functional; details: not given; in short: as §1

Compound | diameter of the inhibition zone (DIZ)
C[Si]1(C)OB(O)c2cccc(B(O)O)c21 | inactive

system: Proteus mirabilis; assay: Antibacterial activity against Proteus mirabilis ATCC 12453 assessed as diameter of zone inhibition measured after 18 hrs by CLSI disc diffusion method; type: functional; details: not given; in short: as §1

Compound | diameter of the inhibition zone (DIZ)
C[Si]1(C)OB(O)c2cccc(B(O)O)c21 | inactive

system: Acinetobacter baumannii; assay: Antibacterial activity against Acinetobacter baumannii ATCC 19606 assessed as diameter of zone inhibition measured after 18 hrs by CLSI disc diffusion method; type: functional; details: not given; in short: as §1

Compound | diameter of the inhibition zone (DIZ)
C[Si]1(C)OB(O)c2cccc(B(O)O)c21 | inactive

system: Burkholderia cepacia; assay: Antibacterial activity against Burkholderia cepacia ATCC 25416 assessed as diameter of zone inhibition measured after 18 hrs by CLSI disc diffusion method; type: functional; details: not given; in short: as §1

Compound | diameter of the inhibition zone (DIZ)
C[Si]1(C)OB(O)c2cccc(B(O)O)c21 | inactive

system: Bordetella bronchiseptica; assay: Antibacterial activity against Bordetella bronchiseptica ATCC 4617 assessed as diameter of zone inhibition measured after 18 hrs by CLSI disc diffusion method; type: functional; details: not given; in short: as §1

Compound | diameter of the inhibition zone (DIZ)
C[Si]1(C)OB(O)c2cccc(B(O)O)c21 | inactive

system: Escherichia coli; assay: Antibacterial activity against Escherichia coli ATCC 25922 assessed as fold reduction of MIC in presence of efflux pump inhibitor PAbetaN incubated for 18 hrs by CLSI broth microdilution method; type: functional; details: not given
In short: (§5)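 MICs determined with and without PAβN at 50 mg/L in Mueller-Hinton broth containing 1 mM MgSO₄. 2-fold serial dilutions per CLSI. Fold change taken from the paired MICs after 35 °C, 18 h.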

Compound | fold change (FC)
C[Si]1(C)OB(O)c2cccc(B(O)O)c21 | 4

system: Klebsiella pneumoniae; assay: Antibacterial activity against Klebsiella pneumoniae ATCC 13883 assessed as fold reduction of MIC in presence of efflux pump inhibitor PAbetaN incubated for 18 hrs by broth microdilution method; type: functional; details: not given; in short: as §5

Compound | fold change (FC)
C[Si]1(C)OB(O)c2cccc(B(O)O)c21 | 4

system: Proteus mirabilis; assay: Antibacterial activity against Proteus mirabilis ATCC 12453 assessed as fold reduction of MIC in presence of efflux pump inhibitor PAbetaN incubated for 18 hrs by broth microdilution method; type: functional; details: not given; in short: as §5

Compound | fold change (FC)
C[Si]1(C)OB(O)c2cccc(B(O)O)c21 | 0

system: Stenotrophomonas maltophilia; assay: Antibacterial activity against Stenotrophomonas maltophilia ATCC 13637 assessed as fold reduction of MIC in presence of efflux pump inhibitor PAbetaN incubated for 18 hrs by broth microdilution method; type: functional; details: not given; in short: as §5

Compound | fold change (FC)
C[Si]1(C)OB(O)c2cccc(B(O)O)c21 | 16

system: Klebsiella pneumoniae; details: ATCC 13883

Compound | DIZ
C[Si]1(C)OB(O)c2cccc(B(O)O)c21 | inactive

system: Serratia marcescens; details: ATCC 13880

Compound | DIZ
C[Si]1(C)OB(O)c2cccc(B(O)O)c21 | inactive
